In ChEMBL document CHEMBL1134461, “Hexahydrochromeno[4,3-b]pyrrole derivatives as acetylcholinesterase inhibitors” (J Med Chem, 2001):

Key:
Acetylcholinesterase [1] = biological target: T1, Acetylcholinesterase (Homo sapiens, UniProt P22303); assay: Inhibitory activity against acetylcholinesterase in human erythrocytes; assay type: cell-based
How it was run: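 Ellman colorimetric assay with human erythrocyte enzyme (AChE or BChE), 0.035 unit/mL, in 0.1 M phosphate buffer pH 8.0 with 340 μM DTNB. Inhibitor preincubated with enzyme 20 min, then 550 μM acetylthiocholine iodide added. […] IC50 read graphically from log concentration–inhibition curves; pIC50 is the mean of two independent measurements.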

Acetylcholinesterase [2] = biological target: T1, Acetylcholinesterase
Acetylcholinesterase [3] = biological target: T1, Acetylcholinesterase; remark: listed apart in the source

T1 sequence (P22303 whole entry): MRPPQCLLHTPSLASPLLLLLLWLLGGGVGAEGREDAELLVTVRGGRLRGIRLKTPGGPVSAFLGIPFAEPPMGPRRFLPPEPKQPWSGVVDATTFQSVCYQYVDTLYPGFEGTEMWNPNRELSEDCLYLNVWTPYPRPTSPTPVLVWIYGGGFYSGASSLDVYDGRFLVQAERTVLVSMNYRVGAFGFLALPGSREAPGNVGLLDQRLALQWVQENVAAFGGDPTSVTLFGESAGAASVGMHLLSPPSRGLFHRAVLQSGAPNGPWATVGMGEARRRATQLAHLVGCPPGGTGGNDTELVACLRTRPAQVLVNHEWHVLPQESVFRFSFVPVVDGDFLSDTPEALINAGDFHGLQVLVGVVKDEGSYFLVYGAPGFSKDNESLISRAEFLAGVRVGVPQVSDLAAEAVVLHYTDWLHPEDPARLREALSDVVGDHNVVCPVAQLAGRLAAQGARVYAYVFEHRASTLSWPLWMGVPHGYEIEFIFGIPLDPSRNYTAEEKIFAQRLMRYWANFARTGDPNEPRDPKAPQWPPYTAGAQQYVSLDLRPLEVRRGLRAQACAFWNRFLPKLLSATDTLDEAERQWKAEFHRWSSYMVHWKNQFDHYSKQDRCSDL

Structure (SMILES)	IC50 (Acetylcholinesterase [1]) [nM]	k3 (Acetylcholinesterase [2]) [min⁻¹]	Kc (Acetylcholinesterase [3]) [nM]
CNC(=O)Oc1ccc2c(c1)OC[C@@H]1CC[N+](C)(C)[C@H]21	1820		
CNC(=O)Oc1cccc2c1OC[C@@H]1CCN(C)[C@H]21 (stereo in doubt; (-)-4)	22.9		
CNC(=O)Oc1cccc2c1OC[C@@H]1CCN(C)[C@H]21 (stereo in doubt; 4) [listing 1 of 2 here]		26.5	730
CNC(=O)Oc1ccc2c(c1)[C@@H]1[C@@H](CCN1C)CO2	16200		
O=C(CCCCCCC(=O)NCCCCCCN1CC[C@H]2COc3ccccc3[C@H]21)NCCCCCCN1CC[C@H]2COc3ccccc3[C@H]21	9770		
CN1CC[C@H]2COc3c(O)cccc3[C@H]21	39800		
CNC(=O)Oc1ccc2c(c1)OC[C@@H]1CCN(C)[C@H]21	1950		
CNC(=O)Oc1cccc2c1OC[C@@H]1CCN(C)[C@H]21 (stereo in doubt; 4) [listing 2 of 2 here]	29.5		
CNC(=O)Oc1ccc2c(c1)[C@]1(C)CCN(C)[C@@H]1N2C			250
CNC(=O)Oc1cccc2c1OC[C@@H]1CCN(C)[C@H]21 (stereo in doubt; (+)-4)	74.1		
